Published values gathered from unrelated publications.
Each line is one published result; the experiments were not run side by side.
Target: Serine/threonine-protein kinase N2 (PKN2, Homo sapiens, UniProt Q16513)

| Structure (SMILES) | observed | mode | method | cells | concentration | quantity | result |
| --- | --- | --- | --- | --- | --- | --- | --- |
| CCCCN(CCCC)C(=O)CN1C[C@H](c2cc(OC)c3c(c2)OCO3)[C@@H](C(=O)O)[C@@H]1CC(C)(C)CCC | cell-free assay | – | competition with immobilised ligand | – | 1 µM | remaining binding | 100% |
| O=C(Nc1cnn(-c2csc(C(=O)NC3COC3)c2)c1)Nc1c(F)cccc1Cl | enzyme activity | inhibitor | – | – | 5 µM | remaining activity | 105% |
| Cc1ccc(NC(=O)c2ccc(CN3CCN(C)CC3)cc2)cc1Nc1nc(-c2cccnc2)cs1 | cell-free assay | – | – | – | 0.5 µM | remaining signal | 108% |
| CNCc1ccc(-c2cc(-c3nc(-c4ccc(S(=O)(=O)C(C)C)cc4)cnc3N)on2)cc1 | enzyme activity | inhibitor | – | – | 2 µM | inhibition | 82% |
| CN(C)c1ncnc(-c2ccc3nc(Nc4cc(CN5CCN(C(=O)CC(F)(F)F)CC5)ccn4)[nH]c3c2)c1Cl | cell-free assay | – | competition with immobilised ligand | – | 1 µM | remaining binding | 85% |
| COc1cc(Cl)c(C(=O)N[C@@H](CN[C@H]2CC[C@@H](N)CC2)Cc2ccc(C#N)cc2)cc1-c1ccc(CN[C@H](C)c2ccc(C)cc2)o1 | enzyme activity | inhibitor | – | – | 1 µM | remaining activity | 102% |
| CCCCNc1ncc2c(-c3ccc(F)cc3)nn(C[C@H]3CC[C@H](N)CC3)c2n1 | target engagement in cells | inhibitor | chemoproteomics | – | 20 mM | inhibition | 2.9% |
| Cc1ccc(Nc2nccc(N(C)c3ccc4c(C)n(C)nc4c3)n2)cc1S(N)(=O)=O | enzyme activity | inhibitor | – | – | 0.3 µM | inhibition | 19% |
| Cc1cc(C)c(-n2ccn3nc(-c4cccnc4)cc23)cc1NC(=O)c1cc(C#N)cc(S(F)(F)(F)(F)F)c1 | cell-free assay | – | competition with immobilised ligand | – | 0.1 µM | remaining binding | 100% |
| Cc1cc(NC(=O)c2cccc3cc(-c4cccc5[nH]nc(N)c45)ccc23)ccc1F | enzyme activity | inhibitor | – | – | 0.1 µM | activity vs control | 101% |
| CC(C)CC(=O)N1CCc2nc(-c3ccc(Br)cc3)nc(N(C)Cc3ccccc3)c2C1 | cell-free assay | – | competition with immobilised ligand | – | 0.1 µM | remaining binding | 80% |
| CNC(=O)c1cc(Oc2ccc(NC(=O)Nc3ccc(Cl)c(C(F)(F)F)c3)cc2)ccn1 | enzyme activity | inhibitor | – | – | 10 µM | inhibition | 20% |
| O=C(Nc1cnn(-c2csc(C(=O)NC3COC3)c2)c1)Nc1ccccc1Cl | enzyme activity | inhibitor | – | – | 5 µM | remaining activity | 112% |
| Cn1c2c(c3ccc(Cl)c(Cl)c31)C(C#N)C(C)(C)NC2=O (stereo not shown) | thermal stability | – | DSF | – | 10 µM | ΔTm | 1.3 °C |
| c1cnn2ncc(-c3ccnc(N4CCC45COC5)n3)c2c1 | binding | – | – | – | 1 µM | remaining binding | 89% |
| Nc1nc(NC2CCCCC2)sc1C(=O)c1ccccc1 | enzyme activity | inhibitor | – | – | 10 µM | remaining activity | 98% |
| CN1CCC2(CC1)NC(=O)c1c(c3ccc(Cl)c(Cl)c3n1C)C2C#N (racemic) | thermal stability | – | DSF | – | 10 µM | ΔTm | 2.5 °C |

| Structure (SMILES) | observed | mode | method | cells | concentration | quantity | result |
| --- | --- | --- | --- | --- | --- | --- | --- |
| CCN(CC)CCNC(=O)c1c(C)[nH]c(/C=C2\C(=O)Nc3ccc(F)cc32)c1C | enzyme activity | inhibitor | – | – | 10 µM | inhibition | 69% |
| CCCOc1ccc(OC)c(F)c1C(=O)c1ccc(C(=O)N[C@@H]2CNC[C@H]2NC(=O)c2ccc3[nH]ncc3c2)cc1 | enzyme activity | inhibitor | – | – | 0.1 µM | remaining activity | 53% |
| CC1=C(C#N)[C@@H](c2ccc3[nH]nc(C)c3c2)C(C#N)=C(c2ccc(Cl)cc2)N1 | cell-free assay | – | competition with immobilised ligand | – | 1 µM | remaining binding | 74.6% |
| Cc1ccc(NC(=O)c2ccc(C)c(C(F)(F)F)c2)cc1C#Cc1nn(C2CCC(O)CC2)c2ncnc(N)c12 (stereo not shown) | cell-free assay | – | – | – | 10 µM | remaining signal | 97% |
| O=c1nc(-c2ccccn2)sc2ccccc12 | binding | – | competition with immobilised ligand | – | 1 µM | remaining binding | 100% |
| Cn1c(=O)n(-c2ccc(C(C)(C)C#N)cc2)c2c3cc(-c4cnc5ccccc5c4)ccc3ncc21 | enzyme activity | inhibitor | – | – | 10 µM | remaining activity | 74% |
| O=S(=O)(c1cccc2cnccc12)N1CCCNCC1 | cell-free assay | – | – | – | 0.5 µM | remaining signal | 103% |
| Oc1cccc(-c2nc(N3CCOCC3)c3oc4ncccc4c3n2)c1 | enzyme activity | inhibitor | – | – | 10 µM | remaining activity | 71% |
| CC(C)(O)[C@H]1CC[C@H](Nc2ccc3ncc(-c4cccc(C(F)(F)F)c4)n3n2)CC1 | enzyme activity | inhibitor | – | – | 1 µM | remaining activity | 95.9% |
| Cc1cc(-n2nc(Cc3cc(F)cc(C(F)(F)F)c3)nc2C)ccc1C(N)=O | cell-free assay | – | competition with immobilised ligand | – | 1 µM | remaining binding | 100% |
| CN1CC(Oc2cnc(C#N)cc2-c2ccn3nc(NC(=O)C4CC4)cc3c2)C1 | enzyme activity | inhibitor | – | – | 1 µM | inhibition | 15% |
| COc1cc(-c2cc(-c3ccc(N4CCNCC4)cc3)cnc2C)cc(OC)c1OC | enzyme activity | inhibitor | – | – | 1 µM | inhibition | 1% |
| COc1cc(Nc2cnc(C#N)c(O[C@H](C)CN(C)C)n2)ncc1-c1cnn(C)c1 | enzyme activity | inhibitor | radiometric | – | 10 µM | remaining activity | 86% |
| CCN1CCN(Cc2ccc(NC(=O)c3ccc(C)c(Oc4ccnc5[nH]ccc45)c3)cc2C(F)(F)F)CC1 | target engagement in cells | inhibitor | chemoproteomics | Huh-7 | 10 µM | inhibition | -10.5% |
| CC(C)(C)c1nc2c(s1)c1nc(N)ncc1c1ccc(NS(=O)(=O)c3c(F)cccc3F)c(F)c12 | enzyme activity | inhibitor | radiometric | – | 1 µM | remaining activity | 91% |
| O=C1NC(=O)c2cc(Nc3ccc(F)cc3)c(Nc3ccc(F)cc3)cc21 | cell-free assay | – | – | – | 0.5 µM | remaining signal | 102% |
| CCS(=O)(=O)c1cc2cc(C[C@@](O)(CC(C)(C)c3ccc(F)cc3C(N)=O)C(F)(F)F)[nH]c2cn1 | cell-free assay | – | competition with immobilised ligand | – | 1 µM | remaining binding | 85% |
